Key:
Format in all cases: functional
Meriones unguiculatus [1] = assay: Percent reduction of Haemonchus contortus in immunosuppressed jird (Meriones unguiculatus) when CDP administered 0.11 mg/jird orally
In short: (§1)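 Jirds were immunosuppressed via medicated food; 5 days later each got ~1000 exsheathed infective H. contortus larvae (pre-incubated 1 h in Earle's balanced salt solution) per os. The strain was maintained in sheep. Jirds were randomized by cage (3/group) on day 10 post-inoculation. Compound was suspended in 17% DMSO/83% carboxymethylcellulose and given orally in 0.2 mL, with vehicle-only controls. Worms were recovered after 5 h incubation at 37 °C, fixed in formaldehyde and counted under a dissecting microscope. Percent clearance = (mean control − mean treated)/mean control × 100.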

Meriones unguiculatus [2] = assay: Percent reduction of Haemonchus contortus in immunosuppressed jird (Meriones unguiculatus) when CDP administered 3 mg/jird orally; in short: as §1
Meriones unguiculatus [3] = assay: Percent reduction of Haemonchus contortus in immunosuppressed jird (Meriones unguiculatus) when CDP administered 1 mg/jird orally; in short: as §1
Meriones unguiculatus [4] = assay: Percent reduction of Haemonchus contortus in immunosuppressed jird (Meriones unguiculatus) when CDP administered 0.33 mg/jird orally; in short: as §1
Meriones unguiculatus [5] = assay: Percent reduction of Haemonchus contortus in immunosuppressed jird (Meriones unguiculatus) when CDP administered 2.75 mg/jird orally; in short: as §1
Meriones unguiculatus [6] = assay: Percent reduction of Haemonchus contortus in immunosuppressed jird (Meriones unguiculatus) when CDP administered 5.75 mg/jird orally; in short: as §1

Row | SMILES | Reduction (Meriones unguiculatus [1]) | Reduction (Meriones unguiculatus [2]) | Reduction (Meriones unguiculatus [3]) | Reduction (Meriones unguiculatus [4]) | Reduction (Meriones unguiculatus [5]) | Reduction (Meriones unguiculatus [6])
1 | CC(C)C[C@H]1C(=O)O[C@H](Cc2ccccc2)C(=O)N(C)[C@@H](CC(C)C)C(=O)O[C@H](C)C(=O)N(C)[C@@H](CC(C)C)C(=O)O[C@H](Cc2ccccc2)C(=O)N(C)[C@@H](CC(C)C)C(=O)O[C@H](C)C(=O)N1C | 100% |  |  |  |  | 
2 | CC(C)C[C@H]1C(=O)O[C@H](Cc2ccccc2)C(=O)N(C)[C@@H](CC(C)C)C(=O)OC2CCCN(C2=O)[C@@H](CC(C)C)C(=O)O[C@H](Cc2ccccc2)C(=O)N(C)[C@@H](CC(C)C)C(=O)O[C@H](C)C(=O)N1C (stereo partly specified) | 36% | 99% | 89% | 75% |  | 
3 | CC(C)C[C@H]1C(=O)O[C@H](Cc2ccccc2)C(=O)N(C)[C@@H](CC(C)C)C(=O)O[C@@H]2CCN(C2=O)[C@@H](CC(C)C)C(=O)O[C@H](Cc2ccccc2)C(=O)N(C)[C@@H](CC(C)C)C(=O)O[C@H](C)C(=O)N1C |  |  |  |  | 69% | 89%
4 | CC(C)C[C@H]1C(=O)O[C@H](Cc2ccccc2)C(=O)N(C)[C@@H](CC(C)C)C(=O)OC2CCCCN(C2=O)[C@@H](CC(C)C)C(=O)O[C@H](Cc2ccccc2)C(=O)N(C)[C@@H](CC(C)C)C(=O)O[C@H](C)C(=O)N1C (stereo partly specified) | 91% | 100% | 100% | 99% |  | 
